Measured values as given in ChEMBL document CHEMBL1149327, “Punaglandins, chlorinated prostaglandins, function as potent Michael receptors to inhibit ubiquitin isopeptidase activity” (J Med Chem, 2004).

How the values were obtained:
Assay type in all cases: functional, cell-based
HCT cell line [1] = test: Cytotoxicity against wild type p21-l- gene in human colon tumor 116 (HCT 116) cell lines was determined
Outline: (§1)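 HCT 116 wild-type and isogenic p53- or p21-disrupted lines (McCoy's 5A, 10% FBS) seeded at 3.0 × 10^3/well, adhered 24 h, then treated at varying concentrations for 48 h, eight replicates, DMSO controls. Viability by MTS, absorbance 490 nm after 2–3 h, expressed as % of same-plate DMSO control; EC50 fitted from log concentration–response curve; done twice.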

HCT cell line [2] = test: Cytotoxicity against wild type p53-l- gene in human colon tumor 116 (HCT 116) cell lines was determined; outline: as §1
HCT cell line [3] = test: Cytotoxicity against wild type p53 gene in human colon tumor 116 (HCT 116) cell lines was determined; outline: as §1
HCT cell line [4] = test: Cytotoxicity against wild type p21 gene in human colon tumor 116 (HCT 116) cell lines was determined; outline: as §1
RKO [5] = test: Cytotoxicity against human RKO cell line
Outline: (§2)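 RKO and RKO-E6 cells (DMEM, 10% FBS, 37 °C, 5% CO2) seeded at 5.0 × 10^3/well, adhered 24 h, then exposed to varying concentrations for 48 h, eight replicates, DMSO controls. MTS conversion read at 490 nm after 2–3 h; growth as % of same-plate DMSO control; EC50 from concentration–response curve. Assay run twice.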

RKO [6] = test: Cytotoxicity against human RKO-E6 cell line; settings: RKOE6; outline: as §2

CCCCC/C=C\C[C@@]1(O)C=C(Cl)C(=O)[C@@H]1[C@@H](OC(C)=O)[C@H](OC(C)=O)[C@H](CCCC(=O)OC)OC(C)=O
EC50 (HCT cell line [1]): 40 nM
EC50 (HCT cell line [2]): 40 nM
EC50 (HCT cell line [3]): 40 nM
EC50 (HCT cell line [4]): 47 nM

CCCCC/C=C\C[C@@]1(O)C=C(Cl)C(=O)[C@@H]1C[C@H](OC(C)=O)[C@H](CCCC(=O)OC)OC(C)=O
EC50 (HCT cell line [1]): 320 nM
EC50 (HCT cell line [2]): 360 nM
EC50 (RKO [5]): 440 nM
EC50 (HCT cell line [3]): 340 nM
EC50 (HCT cell line [4]): 330 nM
EC50 (RKO [6]): 470 nM

CC/C=C/C/C=C\C[C@@]1(O)C=C(Cl)C(=O)/C1=C/[C@H](OC(C)=O)[C@H](CCCC(=O)OC)OC(C)=O
EC50 (HCT cell line [1]): 300 nM
EC50 (HCT cell line [2]): 370 nM
EC50 (HCT cell line [3]): 320 nM
EC50 (HCT cell line [4]): 290 nM

CCCCC/C=C\C[C@@]1(O)C=C(Cl)C(=O)/C1=C/[C@H](OC(C)=O)[C@H](CCCC(=O)OC)OC(C)=O [PUNAGLANDIN 4]
EC50 (HCT cell line [1]): 280 nM
EC50 (HCT cell line [2]): 350 nM
EC50 (RKO [5]): 310 nM
EC50 (HCT cell line [3]): 330 nM
EC50 (HCT cell line [4]): 340 nM
EC50 (RKO [6]): 370 nM
